Test results as given in ChEMBL document CHEMBL3813698, “Hydrophobic substituents increase the potency of salacinol, a potent α-glucosidase inhibitor from Ayurvedic traditional medicine 'Salacia'” (Bioorg Med Chem, 2016).
pIC50: −log10 of the molar value.

Key:
Maltase-glucoamylase = Maltase-glucoamylase (Homo sapiens, UniProt O43451); test: Inhibition of human small intestine microsomal maltase using maltose as substrate incubated for 30 mins by glucose-oxidase method
How it was run: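 Enzyme was human small-intestinal microsome in 0.1 M maleate buffer (pH 6.0), with maltose as substrate. Test sample was dissolved in DMSO and diluted in maleate buffer. Sample, substrate and enzyme were incubated at 37 °C for 30 min, stopped by boiling for 2 min, and glucose measured by the glucose-oxidase method.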

[1] = Inhibition of rat small intestinal maltase using maltose as substrate incubated for 30 mins by glucose-oxidase method
How it was run: (§1)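 Rat small-intestinal α-glucosidases in 0.1 M maleate buffer (pH 6.0). Test sample dissolved in DMSO, diluted with maleate buffer (10% DMSO in sample solution; 2.5% final). Substrate solution concentrations were maltose 74 mM (maltase), sucrose 74 mM (sucrase) and isomaltose 7.4 mM (isomaltase). Substrate, sample and enzyme were mixed at 37 °C for 30 min, stopped by 2 min boiling, and glucose read by glucose oxidase.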

[2] = target: T1, Sucrase-isomaltase, intestinal (Rattus norvegicus, UniProt P23739); test: Inhibition of rat small intestinal isomaltase using isomaltose as substrate incubated for 30 mins by glucose-oxidase method; how it was run: as §1
T1 sequence (P23739 1-1013 limits assumed): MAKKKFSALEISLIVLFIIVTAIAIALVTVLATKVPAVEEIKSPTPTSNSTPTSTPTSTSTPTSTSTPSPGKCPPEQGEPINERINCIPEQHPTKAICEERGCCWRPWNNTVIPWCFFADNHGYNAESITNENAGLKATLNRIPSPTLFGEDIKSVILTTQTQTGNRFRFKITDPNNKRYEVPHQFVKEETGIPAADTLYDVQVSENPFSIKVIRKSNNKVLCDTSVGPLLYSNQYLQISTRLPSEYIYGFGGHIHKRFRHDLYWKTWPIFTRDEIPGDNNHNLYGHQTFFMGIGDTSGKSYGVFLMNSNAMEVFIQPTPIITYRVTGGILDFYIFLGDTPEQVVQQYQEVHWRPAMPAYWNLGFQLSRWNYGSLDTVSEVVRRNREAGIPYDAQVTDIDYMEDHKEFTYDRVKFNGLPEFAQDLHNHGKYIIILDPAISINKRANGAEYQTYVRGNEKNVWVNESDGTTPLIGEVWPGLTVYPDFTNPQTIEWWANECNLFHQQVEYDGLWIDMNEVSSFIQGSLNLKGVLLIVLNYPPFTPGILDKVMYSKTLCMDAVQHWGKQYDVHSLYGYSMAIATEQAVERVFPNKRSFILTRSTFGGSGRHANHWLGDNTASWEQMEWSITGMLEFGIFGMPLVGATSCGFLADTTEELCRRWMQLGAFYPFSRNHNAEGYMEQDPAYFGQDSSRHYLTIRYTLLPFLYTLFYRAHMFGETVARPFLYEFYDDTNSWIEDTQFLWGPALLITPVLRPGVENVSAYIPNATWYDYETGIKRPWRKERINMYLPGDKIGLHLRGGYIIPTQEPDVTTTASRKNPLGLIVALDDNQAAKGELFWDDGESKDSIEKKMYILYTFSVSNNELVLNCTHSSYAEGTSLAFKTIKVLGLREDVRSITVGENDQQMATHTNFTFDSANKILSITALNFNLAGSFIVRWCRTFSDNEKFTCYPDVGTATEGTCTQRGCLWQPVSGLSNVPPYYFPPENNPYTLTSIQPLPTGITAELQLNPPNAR
T1 sequence (P23739 1014-1841 limits assumed): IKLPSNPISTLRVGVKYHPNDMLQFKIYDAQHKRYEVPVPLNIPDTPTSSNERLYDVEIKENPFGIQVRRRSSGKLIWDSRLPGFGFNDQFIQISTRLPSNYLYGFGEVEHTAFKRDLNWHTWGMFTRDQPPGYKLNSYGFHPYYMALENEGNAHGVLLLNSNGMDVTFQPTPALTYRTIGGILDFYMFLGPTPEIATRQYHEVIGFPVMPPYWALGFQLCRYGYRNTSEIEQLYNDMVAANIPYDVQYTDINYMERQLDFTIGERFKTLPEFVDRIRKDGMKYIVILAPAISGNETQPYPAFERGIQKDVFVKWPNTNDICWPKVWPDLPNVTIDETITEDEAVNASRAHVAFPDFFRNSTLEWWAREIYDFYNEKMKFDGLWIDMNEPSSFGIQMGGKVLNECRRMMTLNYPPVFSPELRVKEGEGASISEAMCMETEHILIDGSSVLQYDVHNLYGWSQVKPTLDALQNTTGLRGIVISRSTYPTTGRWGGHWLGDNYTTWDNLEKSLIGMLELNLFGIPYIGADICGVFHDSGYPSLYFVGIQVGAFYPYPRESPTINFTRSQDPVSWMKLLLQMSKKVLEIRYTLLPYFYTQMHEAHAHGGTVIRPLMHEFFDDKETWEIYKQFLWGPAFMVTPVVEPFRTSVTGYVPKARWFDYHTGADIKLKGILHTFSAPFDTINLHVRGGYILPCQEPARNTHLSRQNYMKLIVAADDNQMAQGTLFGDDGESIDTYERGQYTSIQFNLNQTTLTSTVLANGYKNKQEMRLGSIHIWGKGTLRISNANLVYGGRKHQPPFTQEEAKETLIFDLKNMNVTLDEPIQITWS

[3] = target: T1, Sucrase-isomaltase, intestinal; test: Inhibition of rat small intestinal sucrase using sucrose as substrate incubated for 30 mins by glucose-oxidase method; how it was run: as §1

Maltase-glucoamylase, sequence (O43451 whole entry): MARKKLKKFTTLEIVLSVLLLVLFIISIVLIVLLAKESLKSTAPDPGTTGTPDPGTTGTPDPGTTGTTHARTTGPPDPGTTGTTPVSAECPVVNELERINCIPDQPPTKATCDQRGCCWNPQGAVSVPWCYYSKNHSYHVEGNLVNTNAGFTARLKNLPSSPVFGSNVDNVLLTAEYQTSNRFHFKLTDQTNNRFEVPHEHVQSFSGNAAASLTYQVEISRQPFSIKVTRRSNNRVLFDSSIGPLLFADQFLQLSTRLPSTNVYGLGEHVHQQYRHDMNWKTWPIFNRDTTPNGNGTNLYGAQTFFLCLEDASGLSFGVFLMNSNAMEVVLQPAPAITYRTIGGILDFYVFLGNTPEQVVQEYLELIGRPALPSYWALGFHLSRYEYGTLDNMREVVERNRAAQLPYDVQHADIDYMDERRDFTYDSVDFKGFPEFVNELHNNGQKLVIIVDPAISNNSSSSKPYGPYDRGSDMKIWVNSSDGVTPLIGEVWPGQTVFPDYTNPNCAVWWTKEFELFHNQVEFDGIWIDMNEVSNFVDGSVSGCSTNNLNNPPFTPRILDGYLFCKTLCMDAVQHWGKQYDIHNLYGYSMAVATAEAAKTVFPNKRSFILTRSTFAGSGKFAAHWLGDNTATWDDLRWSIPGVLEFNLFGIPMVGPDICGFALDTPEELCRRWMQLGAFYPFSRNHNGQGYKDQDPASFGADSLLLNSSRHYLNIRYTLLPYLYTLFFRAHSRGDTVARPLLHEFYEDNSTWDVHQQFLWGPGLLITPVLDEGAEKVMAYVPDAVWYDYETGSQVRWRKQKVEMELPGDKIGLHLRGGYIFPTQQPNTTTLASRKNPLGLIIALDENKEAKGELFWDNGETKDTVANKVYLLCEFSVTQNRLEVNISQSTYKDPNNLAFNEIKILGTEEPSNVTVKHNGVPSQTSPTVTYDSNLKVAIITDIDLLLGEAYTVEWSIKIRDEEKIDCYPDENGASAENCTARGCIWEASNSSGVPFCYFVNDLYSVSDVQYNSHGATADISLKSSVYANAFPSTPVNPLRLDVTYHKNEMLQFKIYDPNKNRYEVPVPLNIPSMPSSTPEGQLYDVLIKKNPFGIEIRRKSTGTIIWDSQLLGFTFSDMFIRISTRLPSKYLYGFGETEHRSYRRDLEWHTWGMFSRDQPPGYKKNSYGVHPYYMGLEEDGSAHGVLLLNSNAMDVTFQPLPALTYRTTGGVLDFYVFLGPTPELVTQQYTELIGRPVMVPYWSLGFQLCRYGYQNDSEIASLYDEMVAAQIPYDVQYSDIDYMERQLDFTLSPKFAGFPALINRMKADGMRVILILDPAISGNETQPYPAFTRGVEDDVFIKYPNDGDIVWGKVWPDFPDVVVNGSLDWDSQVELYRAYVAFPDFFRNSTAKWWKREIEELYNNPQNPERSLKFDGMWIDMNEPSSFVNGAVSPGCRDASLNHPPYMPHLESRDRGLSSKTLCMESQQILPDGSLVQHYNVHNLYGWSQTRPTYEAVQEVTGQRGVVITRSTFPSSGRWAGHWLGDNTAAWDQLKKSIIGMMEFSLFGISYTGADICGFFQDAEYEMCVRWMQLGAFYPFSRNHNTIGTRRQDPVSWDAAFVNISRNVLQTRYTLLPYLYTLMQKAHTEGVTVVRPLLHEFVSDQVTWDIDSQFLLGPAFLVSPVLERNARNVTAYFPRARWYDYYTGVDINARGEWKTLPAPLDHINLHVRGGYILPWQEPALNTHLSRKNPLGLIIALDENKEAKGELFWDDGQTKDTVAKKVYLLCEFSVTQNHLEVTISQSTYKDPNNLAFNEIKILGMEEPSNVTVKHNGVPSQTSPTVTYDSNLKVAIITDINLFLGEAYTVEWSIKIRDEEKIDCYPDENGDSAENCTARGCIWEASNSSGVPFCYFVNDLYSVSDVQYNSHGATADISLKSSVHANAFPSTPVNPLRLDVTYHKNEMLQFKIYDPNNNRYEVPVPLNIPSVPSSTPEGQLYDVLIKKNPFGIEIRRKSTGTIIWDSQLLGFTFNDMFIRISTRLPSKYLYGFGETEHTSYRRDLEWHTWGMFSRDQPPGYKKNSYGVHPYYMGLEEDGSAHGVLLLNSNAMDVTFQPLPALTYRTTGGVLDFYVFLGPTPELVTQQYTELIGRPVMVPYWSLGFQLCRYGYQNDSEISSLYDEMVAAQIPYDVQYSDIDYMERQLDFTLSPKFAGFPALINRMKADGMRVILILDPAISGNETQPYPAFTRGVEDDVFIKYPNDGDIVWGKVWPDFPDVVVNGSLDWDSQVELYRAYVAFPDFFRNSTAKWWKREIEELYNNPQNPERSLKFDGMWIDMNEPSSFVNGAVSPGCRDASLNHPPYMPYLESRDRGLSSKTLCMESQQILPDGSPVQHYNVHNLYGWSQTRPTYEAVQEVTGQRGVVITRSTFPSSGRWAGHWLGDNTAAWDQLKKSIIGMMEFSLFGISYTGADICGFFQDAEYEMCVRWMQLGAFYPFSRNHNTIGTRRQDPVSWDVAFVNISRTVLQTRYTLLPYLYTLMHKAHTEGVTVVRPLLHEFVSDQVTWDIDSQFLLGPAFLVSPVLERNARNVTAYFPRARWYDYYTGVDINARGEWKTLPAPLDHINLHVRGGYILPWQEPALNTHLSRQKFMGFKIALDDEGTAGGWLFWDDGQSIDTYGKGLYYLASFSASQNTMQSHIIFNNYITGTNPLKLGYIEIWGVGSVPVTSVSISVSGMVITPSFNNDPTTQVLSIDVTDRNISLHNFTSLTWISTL

pIC50 (Maltase-glucoamylase) | pIC50 [1] | pIC50 [2] | pIC50 [3] | Compound
5.05 | 5.10 | 6.52 | 5.89 | OC[C@@H]1[C@@H](O)[C@H](O)C[S+]1C[C@@H](O)[C@@H](O)CO (some centres undefined)
 | 5.28 | 5.89 | 5.80 | O=S(=O)([O-])O[C@@H](CO)[C@H](O)C[S+]1C[C@@H](O)[C@H](O)[C@H]1CO (some centres undefined)
5.96 | 5.98 | 6.02 | 5.89 | CCCCCCCCCCCCCO[C@@H](CO)[C@H](O)C[S+]1C[C@@H](O)[C@H](O)[C@H]1CO (some centres undefined)
6.82 | 6.89 | 6.68 | 7.38 | O=[N+]([O-])c1ccccc1CO[C@@H](CO)[C@H](O)C[S@@+]1C[C@@H](O)[C@H](O)[C@H]1CO
5.82 |  | 6.33 | 6.30 | CCCCCO[C@@H](CO)[C@H](O)C[S+]1C[C@@H](O)[C@H](O)[C@H]1CO (some centres undefined)
5.70 | 5.28 | 6.41 | 6.34 | CO[C@@H](CO)[C@H](O)C[S+]1C[C@@H](O)[C@H](O)[C@H]1CO (some centres undefined)
6.02 |  | 6.57 | 6.92 | CCO[C@@H](CO)[C@H](O)C[S+]1C[C@@H](O)[C@H](O)[C@H]1CO (some centres undefined)
6.19 | 6.10 | 6.60 | 6.62 | CCCCCCCO[C@@H](CO)[C@H](O)C[S+]1C[C@@H](O)[C@H](O)[C@H]1CO (some centres undefined)
6.16 | 6.10 | 6.47 | 7.05 | CC(C)CO[C@@H](CO)[C@H](O)C[S+]1C[C@@H](O)[C@H](O)[C@H]1CO (some centres undefined)
6.33 | 6.52 | 6.55 | 7.05 | CC(C)(C)CO[C@@H](CO)[C@H](O)C[S+]1C[C@@H](O)[C@H](O)[C@H]1CO (some centres undefined)
 | 5.09 |  |  | OCCN1C[C@H](O)[C@@H](O)[C@H](O)[C@H]1CO [MIGLITOL]
5.89 |  |  |  | OCC(CO)N[C@H]1C[C@](O)(CO)[C@@H](O)[C@H](O)[C@H]1O [VOGLIBOSE]
